High-throughput results: PubChem BioAssay, several laboratories
The list is not random: actives were taken first. Their share in the collection is about 6.8%.
HSF1 inh: HSF1 inhibitors in luciferase reporter cells, primary screen, cell-based, NIH3T3, luminescence; NIH3T3-HGL HSE-luciferase, MG132-induced, luminescence 8 h; active compounds read low; activity change, negative = inhibition, % at 7.5 µM (by protocol); actives 0.77% (n = 300,000); AID 2098, 2009;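 active = more than half of replicate wells show activity change below -50%, luminescence cut by over half; inconclusive = some wells, but at most half, below -50%; inactive = no replicate well below -50%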;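 note: luciferase reports HSF-1 transcriptional activity via heat shock element; 0% = median of DMSO wells and -100% = zero luminescence signal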
AI-2 QS mod: Vibrio harveyi AI-2 quorum sensing modulators, primary screen, JMH597 strain, luminescence/OD600 ratio. actives 0.4% (n = 300,000). Vibrio harveyi JMH597 AI-2 luminescence/OD600 ratio, 9 h; active compounds read low; strain lacks LuxN and CqsS sensors; 0 = neutral-control median. activity change, % at 7.5 µM. AID 2094, 2009; in the data active = activity change below about -75%, passing the limit was not always enough; inconclusive = no clear call, values can overlap the other calls;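 note: luminescence divided by OD600 gain over 9 h not by final OD600 alone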
PHOSPHO1 inh: PubChem AID 1565. Phosphoethanolamine/phosphocholine phosphatase (Homo sapiens), Q8TCT1. recombinant PHOSPHO1, absorbance phosphatase assay. inhibition, % at 13.3 µM. actives 1.1% (n = 290,000); in the data active = inhibition above about 60%
Target sequence (Q8TCT1 whole entry, looked up): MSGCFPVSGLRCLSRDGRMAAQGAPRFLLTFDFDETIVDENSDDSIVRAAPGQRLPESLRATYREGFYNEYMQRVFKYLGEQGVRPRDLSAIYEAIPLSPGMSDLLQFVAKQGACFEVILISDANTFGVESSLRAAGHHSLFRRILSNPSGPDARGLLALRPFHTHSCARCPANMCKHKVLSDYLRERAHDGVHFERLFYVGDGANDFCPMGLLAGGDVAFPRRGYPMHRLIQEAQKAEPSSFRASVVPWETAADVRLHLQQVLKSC
HSF-1 act: HSF-1 activators, primary screen, NIH3T3-HGL cells, MG132 stress, luminescence, single point; actives 1.7% (n = 300,000); activation, % at 9 µM; NIH3T3-HGL HSF-1 luciferase reporter, 8 h; 100% = twice DMSO control signal;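 active = mean replicate activation of at least 50% with a set share of replicates each reaching 50%; inconclusive = only one of those two conditions met; inactive = mean below 50% and too few replicates reaching it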;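 note: 0% = median of the neutral control wells and 100% = twice that signal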
HCV core dimer: inhibitors of HCV core protein dimerization, primary screen, biochemical, TR-FRET, high-throughput; TR-FRET GST/Flag-core106 dimerization, 1536-well; inhibition, % at 5 µM; actives 0.33% (n = 300,000); AID 1899, 2009;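 active = inhibition above the mean of all tested compounds plus 3 SD, set per screening campaign, cut at about 45% in these data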
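Material: GST/Flag-tagged HCV core106 proteins. Incubation: 4 h, 22.5 °C incubation. Read-out basis: inhibition (%) from 671 over 617 nm ratio. Measured by: TR-FRET, excitation 340 nm, emission 617 and 671 nm.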
ALR inh: inhibitors of human ALR sulfhydryl oxidase, primary screen, biochemical, H2O2 detection, HRP-luminol luminescence, single point; purified ALR, DTT oxidation; FAD-linked sulfhydryl oxidase ALR (Homo sapiens), P55789; AID 485317, 2010; actives 3.8% (n = 290,000); inhibition, % (concentration not given with the values);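 active = mean replicate inhibition above about 79%, with every replicate also reaching it, limit read from the data; inconclusive = only one of the two criteria met; inactive = mean below limit and not every replicate reaching it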
Target sequence (P55789 whole entry, looked up): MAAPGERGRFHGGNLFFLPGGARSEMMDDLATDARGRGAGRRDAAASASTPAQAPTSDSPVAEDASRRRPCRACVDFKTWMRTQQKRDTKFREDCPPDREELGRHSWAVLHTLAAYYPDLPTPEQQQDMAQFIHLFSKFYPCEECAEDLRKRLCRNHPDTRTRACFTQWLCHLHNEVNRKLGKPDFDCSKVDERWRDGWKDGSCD
Starred values were filed as active, the others as inactive; ? = inconclusive; . = not tested or not shown.

SMILES	HSF1 inh	AI-2 QS mod	PHOSPHO1 inh	HSF-1 act	HCV core dimer	ALR inh
C=CCn1c(COc2cccc(C)c2)nnc1SCC(=O)NC(=O)NCc1ccco1	1	37	3	-6	18	9
COc1cc2c(cc1OC)C(C1C(=O)CC(C)CC1=O)N(C(=O)CCl)CC2 (stereo unspecified)	.	9	-1	.	-1	2
O=C(NC(=O)c1ccccc1)Nc1ccc(Cl)cn1	1	17	31	-3	-6	-3
COc1ccccc1NC(=O)c1c(NC(=O)CCC(=O)O)sc2c1CCCCC2	2	36	.	-2	1	98*
C(=N\N1CCN(Cc2cccc3ccccc23)CC1)/c1cccnc1	16	-3	8	62*	-10	-3
O=C(Nc1nc2ccccc2[nH]1)c1cccs1	38	33	4	55*	5	-20
Cc1cccc(N/N=C/c2ccc(C)s2)c1	-5	35	23	-4	3	-12
CCOC(=O)C(C(=O)Nc1ccccn1)C1CCCCC1 (stereo unspecified)	4	8	70*	24	-2	.
O=C(CSC1=NCCS1)Nc1ccccc1F	15	2	9	35	2	99*
Cc1ccc(S(=O)(=O)Nc2ccc(N3CCCCC3)cc2)cc1	7	-25	8	9	3	98*
CCOC(=O)c1c(N2C(=O)C=CC2=O)sc(C)c1C	44	14	-17	55*	15	44
CCN(C(=O)c1ccc2c(=O)n3c(nc2c1)CCCCC3)c1cc(OC)ccc1OC	-4	18	65*	-2	2	-9
CN(CC(=O)Nc1cccc(F)c1)C(=O)c1cc(-c2ccco2)nc2ccccc12	-8	-5	.	3	59*	14
CCCCn1c(N)c(N(C)C(=O)c2cn(-c3ccccc3)nc2-c2ccccc2)c(=O)[nH]c1=O	.	.	.	.	.	-8
COc1ccc(O)c(CNc2ccccc2F)c1	2	0	-2	13	-1	99*
Cc1ccc(-c2nc(CSCC(=O)N3CCN(c4ccccn4)CC3)c(C)o2)cc1	3	-10	38	14	5	99*
COc1ccc(OC)c(/C=N/c2oc(-c3ccco3)c(-c3ccco3)c2C#N)c1	-4	38	18	15	41	98*
Cn1c(SCC(=O)Nc2ccccc2C(F)(F)F)nc2c(c1=O)SCC2	5	8	27	0	10	31
CCOc1cc(/C=C2\NC(=S)N(c3c(C)n(C)n(-c4ccccc4)c3=O)C2=O)ccc1O	-2	12	-32	0	-23	99*
Cc1nc2ccccc2c(=O)n1CCc1ccccc1	8	-1	.	22	1	-20
O=C(Nc1cccc(C(F)(F)F)c1)c1ccc2nc(-c3ccco3)c(-c3ccco3)nc2c1	0	14	24	12	74*	1
CCOC(=O)/C(C(N)=NCC(C)C)=C(/O)c1ccccc1	-8	17	61*	0	-5	-4
COc1ccc([N+](=O)[O-])cc1NC(=O)CSCc1ccccc1C	-6	14	-9	9	6	99*
Cc1cc(NC(=O)c2nn(C)c(C)c2Br)no1	7	15	33	22	0	-2
CS(=O)(=O)c1nsc2nc(=O)c(/C=C3\C=Nc4ccccc43)c(N)n12	0	13	1	-7	-3	90*
SMILES	HSF1 inh	AI-2 QS mod	PHOSPHO1 inh	HSF-1 act	HCV core dimer	ALR inh
O=C(SCC(O)C(O)CS)c1cccs1 (stereo unspecified)	7	25	-1	-2	8	21
CC(=O)OCC(=O)Nc1ccc(SC(F)F)cc1	-2	-20	-27	-21	-3	99*
O=C(CCC1CCCN(C(=O)c2cc3ccccc3o2)C1)NCc1ccc(F)c(F)c1 (stereo unspecified)	44	39	.	52*	-2	.
CCCCNC(=O)Cn1cnc([N+](=O)[O-])n1	-1	22	50	13	-5	-18
O=C(O)COc1ccccc1/C=N/NC(=O)CN1CCN(Cc2ccc(Cl)cc2)CC1	0	14	-117	0	-1	-4
Cn1c(=O)c(/C=C/c2ccccc2)nc2ccccc21	17	20	10	45	3	-37
Cc1cc(C(=O)O)ccc1N/C=C1\CCCC(C)C1=O (stereo unspecified)	-21	11	-6	-25	-1	44
CC(=O)NCc1ccc(-c2nc3ccccc3s2)cc1	9	27	43	26	7	-5
COc1cc(OC)cc(C(=O)NC(=S)NNC(=O)c2cnccn2)c1	-6	-30	10	1	-7	17
O=C(CCN1CCOCC1)N1CCCC(Nc2ccc(F)cc2)C1 (stereo unspecified)	2	18	12	13	-4	55
Nc1cc(C(F)(F)F)ccc1Nc1ccccc1	9	-26	11	15	-6	98*
O=C(c1cccs1)N(c1ccc(Cl)cc1)C1C=CS(=O)(=O)C1 (stereo unspecified)	1	19	34	-6	-3	4
Nc1ncn([C@@H]2O[C@H](CO)[C@@H](O)[C@H]2O)c(=O)n1	13	-87*	.	17	5	1
CCC(C)NC(=O)CC(c1ccc(OC)cc1)n1cccc1 (stereo unspecified)	-4	12	0	3	-2	2
O=C(NN1C(=O)C2CC=C(Cl)CC2C1=O)c1ccncc1 (stereo unspecified)	2	20	17	2	48*	-6
O=C(NN1C(=O)/C(=C/C=C/c2ccco2)SC1=S)c1ccncc1	2	13	-1	10	47*	22
O=C(NNC(=O)c1cc2cc3ccccc3nc2s1)c1cccc(Cl)c1	-1	11	37	17	58*	-2
COc1ccc(/C=N/NS(=O)(=O)c2ccc(F)cc2)cc1COc1cc(F)ccc1[N+](=O)[O-]	12	46	-42	17	48*	-2
CCCCn1c(SCC(=O)Nc2cc(C)on2)nc2cc(S(N)(=O)=O)ccc21	.	.	.	.	.	3
